Measurements pooled from the literature.
Protocols differ between the studies behind these lines.

Compound | tested on | assay | system | conditions | quantity | result
CCCCC(=O)Nc1ccc(-c2ccc3ncn(CCC(C)C)c(=O)c3c2)cn1 | NCI-H1975 | cell growth or viability, CCK-8 | – | 72 h | IC50 | 540 nM
NCCC(=O)Nc1ccccc1/N=c1\cc(-c2ccc3oc(N)nc3c2)oc2ccccc12 | NCI-H1975 | cell growth or viability, CCK-8 | – | 1 µM | inhibition | 24.3%
Nc1nc2c(ncn2COCCO)c(=O)[nH]1 | Human alphaherpesvirus 2 | viral replication, inhibitor, qPCR | BEAS-2B | – | IC50 | 160 nM
CCCCn1cnc2ccc(-c3ccc(NC(=O)C4CCCCC4)nc3)cc2c1=O | NCI-H1975 | cell growth or viability, CCK-8 | – | 72 h | IC50 | 1600 nM
NCCCCC(=O)Nc1ccccc1/N=c1\cc(-c2ccc3c(c2)OCO3)oc2ccccc12 | NCI-H1975 | cell growth or viability, CCK-8 | – | 1 µM | inhibition | -2.12%
C[C@@H]1[C@H](O)[C@@H](C)/C=C/C=C/C=C/C=C/C=C/C=C/C=C/[C@H](O[C@@H]2O[C@H](C)[C@@H](O)[C@H](N)[C@@H]2O)C[C@@H]2O[C@](O)(C[C@@H](O)C[C@@H](O)[C@H](O)CC[C@@H](O)C[C@@H](O)CC(=O)O[C@H]1C)C[C@H](O)[C@H]2C(=O)O | Leishmania amazonensis | parasite growth, MTT | – | promastigote | IC50 | 280 nM
CCCCn1cnc2ccc(-c3ccc(NC(=O)CCC)nc3)cc2c1=O | NCI-H1975 | cell growth or viability, CCK-8 | – | 72 h | IC50 | 1270 nM
CCNC(=O)Nc1nc2cc(-c3ccc4ncn(Cc5ccccc5)c(=O)c4c3)ccc2s1 | NCI-H1975 | cell growth or viability, MTT | – | 72 h | IC50 | 9890 nM
NCC(=O)Nc1ccccc1/N=c1\cc(-c2ccc3c(c2)OCO3)oc2ccccc12 | NCI-H1975 | cell growth or viability, CCK-8 | – | 1 µM | inhibition | 1.26%
COc1cccc(NC(=O)Nc2nc3cc(-c4ccc5ncn(Cc6ccccc6)c(=O)c5c4)ccc3s2)c1 | NCI-H1975 | cell growth or viability, MTT | – | 72 h | IC50 | > 20000 nM
CCCC(C)C(=O)Nc1ccc(-c2ccc3ncn(CCC)c(=O)c3c2)cn1 (stereo not drawn) | NCI-H1975 | cell growth or viability, CCK-8 | – | 72 h | IC50 | 2760 nM
O=C(Nc1nc2cc(-c3ccc4ncn(Cc5ccccc5)c(=O)c4c3)ccc2s1)NC1CCCCC1 | NCI-H1975 | cell growth or viability, MTT | – | 72 h | IC50 | > 20000 nM
COc1ccc2/c(=N/c3ccccc3NC(=O)[C@@H](N)C(C)(C)C)cc(-c3ccc4c(c3)OCCO4)oc2c1 | NCI-H1975 | cell growth or viability, CCK-8 | – | 1 µM | inhibition | 4.59%
CC(C)NC(=O)Nc1nc2cc(-c3ccc4ncn(Cc5ccccc5)c(=O)c4c3)ccc2s1 | NCI-H1975 | cell growth or viability, MTT | – | 72 h | IC50 | 5540 nM
C[C@H](N)C(=O)Nc1ccccc1/N=c1\cc(-c2ccc3c(c2)OCCO3)oc2c([N+](=O)[O-])cccc12 | NCI-H1975 | cell growth or viability, CCK-8 | – | 1 µM | inhibition | 1.15%
